Screening data deposited in PubChem by several laboratories.
This is one part of a sample in which hits are shown more often than they occur.
HUVEC inhibit – blocks proliferation of human endothelial cells. HUVEC proliferation, CellTiter-Glo luminescence, 72 h; stronger effect = lower value. viability, % at 10 µM (by protocol). actives 1.1% (n = 86,000). AID 648;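 active = viability at or below 30%; inactive = viability above 30%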;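 note: 100% = median luminescence of DMSO-only cell control wells on each plate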
Fibroblast inh – blocks proliferation of human lung fibroblasts. actives 1.1% (n = 85,000). viability, % at 10 µM. AID 719. LL 47 human lung fibroblast viability, ATP luminescence; stronger effect = lower value;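 active = viability at or below 50% in the single dose screen; inactive = viability above 50%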;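 note: compound exposure lasted 72 h before the ATP readout; 100% = median luminescence of untreated cell-only wells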
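material = human LL 47 lung fibroblast cells | dosing = compounds added from tenfold dosing solution, 0.1% DMSO final | timing = overnight cell rest, 72 h compound treatment at 37 °C | measured by = CellTiter-Glo luminescence measuring cellular ATP | evaluation = % viability versus median cells-only luminescence | control set = cell-only wells, no compound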
HCT116 bCat-KO – beta-catenin-lacking colon tumor cell growth suppression; HCT116 beta-catenin knockout viability, CellTiter-Glo, 60 h; stronger effect = lower value; viability, % at 10 µM; actives 1.5% (n = 140,000);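 active = viability at or under a set limit, the compound median less 4 SD, cut at about 6% in these data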;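 note: 0% = Hyamine 1622 control at 20 µM and 100% = untreated cell control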
H69AR inhibit – blocks growth of human H69AR lung tumor cells; H69AR lung tumor viability, ATP luminescence, 72 h; stronger effect = lower value; viability, % at 10 µM; actives 6% (n = 85,000); AID 598;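 active = viability at or below 40%; inactive = viability above 40%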;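 note: multidrug resistant small cell line overexpressing MRP-1 efflux transporter; 100% = mean luminescence of untreated control wells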
Pyk2 oligo antag – Pyk2 (human) oligomerization antagonism; Q14289; Q293 cells, Pyk2 FERM NanoBiT luminescence; stronger effect = lower value; actives 0.83% (n = 99,000); z-score (the deposit names both 25 µM and 10 µM);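 active = Z-score of -3 or lower, scaled per plate to the spread of control and sample wells; inactive = z-score above -3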;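 note: negative z-score means lost luminescence so less FERM oligomerization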
Target sequence (Q14289 whole entry, looked up): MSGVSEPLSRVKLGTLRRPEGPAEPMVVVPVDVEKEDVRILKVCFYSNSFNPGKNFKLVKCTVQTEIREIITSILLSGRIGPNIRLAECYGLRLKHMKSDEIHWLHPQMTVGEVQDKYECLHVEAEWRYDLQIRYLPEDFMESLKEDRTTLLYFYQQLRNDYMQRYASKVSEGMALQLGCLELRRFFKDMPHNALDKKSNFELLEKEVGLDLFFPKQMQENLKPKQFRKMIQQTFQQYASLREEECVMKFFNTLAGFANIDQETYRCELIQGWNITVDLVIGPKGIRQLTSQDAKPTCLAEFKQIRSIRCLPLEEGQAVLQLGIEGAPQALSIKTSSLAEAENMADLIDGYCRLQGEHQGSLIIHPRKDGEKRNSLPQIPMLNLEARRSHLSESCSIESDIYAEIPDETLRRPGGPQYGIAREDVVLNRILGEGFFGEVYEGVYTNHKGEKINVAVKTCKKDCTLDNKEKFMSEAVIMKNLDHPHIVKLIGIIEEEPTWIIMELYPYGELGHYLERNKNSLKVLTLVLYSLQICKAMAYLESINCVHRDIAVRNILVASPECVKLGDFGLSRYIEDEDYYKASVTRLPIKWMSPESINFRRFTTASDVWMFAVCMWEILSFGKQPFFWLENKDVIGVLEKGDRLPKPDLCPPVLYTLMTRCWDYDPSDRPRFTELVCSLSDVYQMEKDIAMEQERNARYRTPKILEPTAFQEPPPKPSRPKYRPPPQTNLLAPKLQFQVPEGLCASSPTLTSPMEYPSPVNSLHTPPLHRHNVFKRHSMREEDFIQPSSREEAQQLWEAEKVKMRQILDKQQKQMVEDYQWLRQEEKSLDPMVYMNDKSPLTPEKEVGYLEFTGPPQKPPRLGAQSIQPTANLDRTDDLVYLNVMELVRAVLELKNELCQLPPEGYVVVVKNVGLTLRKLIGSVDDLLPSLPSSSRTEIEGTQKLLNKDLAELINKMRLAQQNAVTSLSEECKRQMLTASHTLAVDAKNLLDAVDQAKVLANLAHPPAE
PTEN del growth – PTEN-deleted cell growth suppression; HCT116 PTEN-null viability, CellTiter-Glo, 60 h; stronger effect = lower value; viability, % at 10 µM; actives 1.2% (n = 140,000);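 active = viability at or below a set limit, 4 SD under the median of all tested compounds, cut at about 3.7% in these data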;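 note: PTEN knockout HCT116 line with beta catenin targeted HCT116 as companion control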
* marks the source's active call; other numbers are inactive results; · = not tested or not shown.

SMILES	HUVEC inhibit	Fibroblast inh	HCT116 bCat-KO	H69AR inhibit	Pyk2 oligo antag	PTEN del growth
O=C(NC1CCCCC1)C(c1cccnc1)N(C(=O)CCl)c1cccc(Cl)c1 (stereo unspecified)	·	·	3.9*	·	·	3.1*
Cc1cccc2cc3c(N)c(C(=O)Nc4ccc(N5CCOCC5)cc4)sc3nc12	·	·	51.3	·	-3.44*	50.0
COc1ccc(C(c2nnnn2Cc2ccc(F)cc2)N2CCN(c3ccccc3)CC2)cc1 (stereo unspecified)	104.2	89.0	70.8	90.0	-3.39*	61.4
CCN(CC)c1ccc2c(C)c(-c3ccc(N)cc3)c(=O)oc2c1	79.4	96.6	87.7	51.3	-0.36	84.7
CCCCCC(=O)Nc1nc2ccccc2[nH]1	86.3	83.6	51.1	30.5*	-0.63	45.9
CC1CCCCN1S(=O)(=O)c1ccc(C(=O)Nc2nnc(-c3ccccc3Cl)o2)cc1 (stereo unspecified)	3.7*	64.2	22.5	52.4	-2.28	17.0
CN(C)c1ccc(C2CC(c3ccccc3)=Nc3nc(-c4ccccc4)cn32)cc1 (stereo unspecified)	·	·	86.0	·	·	76.9
COc1ccc(N/C(N)=N/c2nc(CSc3ccc(Cl)cc3)cc(=O)[nH]2)cc1	53.9	93.8	78.1	16.3*	0.13	74.6
c1ccc(-c2oc3ncnc(NCCCN4CCOCC4)c3c2-c2ccccc2)cc1	37.2	74.6	36.4	3.1*	-1.5	33.6
NC(=O)CSc1nc2cc3c(cc2c(=O)n1CCCC(=O)NCc1ccc2c(c1)OCO2)OCO3	·	·	55.5	·	-1.05	36.3
COC(=O)[C@@]1(Cc2ccc(OC)cc2)[C@@H]2[C@@H](CC(=O)[C@H]2CC(=O)C(=O)N(C)C)CN1C(=O)c1ccccc1	·	·	56.7	·	·	74.2
N/C(=N\c1nc(CSc2ccc(Cl)cc2)cc(=O)[nH]1)Nc1cccc2ccccc12	·	·	73.6	·	0.16	78.3
Clc1ccc(-n2ncc3c(NCc4ccc5c(c4)OCO5)ncnc32)cc1	73.0	87.1	101.2	7.9*	-0.42	109.6
CCn1ncc(NC(=O)Nc2cccc(C(F)(F)F)c2)c1C(N)=O	87.4	97.0	102.9	92.6	0.53	109.8
CC1(C)CC(=O)/C(=C\c2cccc([N+](=O)[O-])c2)C(C)(C)N1	·	·	17.9	·	·	8.7
COc1ccccc1NC(=O)CN1CCN(CC(=O)Nc2ccc(Cl)c(C(F)(F)F)c2)CC1	66.5	83.3	36.6	26.7*	0.79	38.3
Cc1cccc(C(=O)Nc2ccccc2SCC2CSc3nc4ccccc4c(=O)n32)c1 (stereo unspecified)	·	·	88.5	·	-0.04	76.9
CCSC1=NC2(CCCCC2)Nc2sc3c(c21)CCCC3	78.5	89.0	82.2	2.2*	-0.59	84.2
Cc1ccc2nc(NCCO)nc(-c3ccccc3)c2c1	69.3	76.5	47.0	24.9*	0.67	41.3
CC(=O)Nc1ccc(S(=O)(=O)N2CCC(c3nc4ccc(C)cc4[nH]3)CC2)cc1	79.9	97.9	25.3	66.2	-0.95	43.3
O=C(COC(=O)c1oc2ccccc2c1COc1ccccc1)NCCN1C(=O)CSC1=O	·	·	90.5	·	·	94.2
O=[N+]([O-])c1ccccc1/C=N/Nc1nnc(-c2ccccc2)c(-c2ccccc2)n1	·	·	93.7	·	-2.93	99.0
O=C(Oc1cccc2cccnc12)c1ccc2c(c1)OCCO2	99.6	3.2*	4.8*	29.1*	0.19	2.5*
CCn1cc(C(=O)NCc2ccc3c(c2)OCO3)c(=O)c2cc(F)c(N3CCN(C(=O)c4ccco4)CC3)cc21	16.1*	86.0	12.2	0.1*	-2.2	8.2
COC(=O)c1ccc(/C=C/C(=O)c2ccc(OC)cc2)cc1	·	·	11.5	·	-1.14	6.9
SMILES	HUVEC inhibit	Fibroblast inh	HCT116 bCat-KO	H69AR inhibit	Pyk2 oligo antag	PTEN del growth
CCOC(=O)c1ccc2c(c1)NC(=O)C(N1CCN(c3ccc(OC)cc3)CC1)S2 (stereo unspecified)	68.3	46.1*	77.7	30.5*	·	66.5
CCn1cc(CNC(=O)CCSc2nc(-c3ccco3)cc(C(F)(F)F)n2)cn1	81.5	100.5	67.1	31.6*	·	54.5
Cc1ccc(/C=C/C(=O)N2CCN(c3ncccn3)CC2)o1	·	·	79.6	·	·	80.5
COc1ccc(-c2oc3ncn(CCN4CCOCC4)c(=N)c3c2-c2ccc(OC)cc2)cc1	65.5	84.8	32.5	16.3*	-1.36	27.1
CCCn1nc(NC(=O)c2cccs2)c2cc3cc(OC)ccc3nc21	·	·	69.4	·	-2.39	65.3
Cc1cc(C(=O)NC(CC(C)C)C(=O)O)cc(C)c1[N+](=O)[O-] (stereo unspecified)	·	·	83.6	·	·	91.4
COc1nc(Nc2ccc([N+](=O)[O-])cc2)nc(NC(C)C)n1	·	·	97.8	·	-1.04	109.8
CCCCCCc1cc2cc(-c3nnc(-c4ccccc4OC)o3)c(=O)oc2cc1O	63.1	72.4	11.5	3.0*	-3.1*	3.9
COc1cc2c(cc1OC)C(c1ccc(-c3ccc(Cl)cc3Cl)o1)=NCC2	·	·	11.4	·	-0.72	13.3
CCC(=O)N1CCN(c2ccc(NC(=O)c3cc4ccccc4o3)cc2Cl)CC1	2.9*	42.5*	2.5*	10.3*	-3.15*	3.1*
Cc1cc(Nc2ccccc2)n(-c2nc3ccccc3[nH]2)n1	45.1	66.8	22.2	37.4*	-0.86	13.5
CC(C)Cn1c(N)c(C(=O)CSc2ccc3c(c2)OCCO3)c(=O)n(C)c1=O	80.2	83.9	23.9	88.2	-1.53	37.0
Cc1nc(SCc2nc3ccccc3[nH]2)c2oc3ccccc3c2n1	87.2	89.6	58.2	65.1	-1.6	46.8
CCCCOC(=O)n1c(=O)oc2cc(S(=O)(=O)N3CCCCC3)ccc21	·	·	95.8	·	-3.1*	88.2
CC(NC(=O)Cc1ccccc1[N+](=O)[O-])c1ccccc1 (stereo unspecified)	·	·	91.4	·	·	91.4
COc1ccc(-c2cc(C#N)nc(N3CCN(C)CC3)n2)cc1	·	·	23.2	·	·	29.5
CCC(=O)N1c2ccc(S(=O)(=O)CCC(=O)NC3CCCC3)cc2CC1C (stereo unspecified)	88.8	103.2	88.4	93.4	0.71	95.6
C#CC[N+](C)(C)CCCCCCCC	·	·	29.3	·	·	16.5
COc1ccc(-c2nc(N)nc(C)c2Oc2ccccc2Br)c(O)c1	79.6	75.3	24.7	23.2*	-0.73	19.2
O=C1C(c2cc(=O)c3ccccc3[nH]2)=C(O)c2ccccc21	·	·	73.1	·	·	68.2
C#CCn1c(=NC(=O)c2ccc(S(=O)(=O)N3CCc4ccccc4C3)cc2)sc2cc(S(N)(=O)=O)ccc21	·	·	1.4*	·	·	1.5*
CCOC(=O)c1ccccc1NS(=O)(=O)c1ccc(OCC)cc1	65.0	64.5	15.4	12.7*	-2.54	18.7
Cc1ccc(NNC(=O)C(O)(c2cccc(C(F)(F)F)c2)c2cccc(C(F)(F)F)c2)cc1	·	·	22.6	·	·	23.9
O=C(Nc1nnc(-c2ccc3c(c2)OCCO3)o1)c1ccc(Cc2ccccc2)cc1	9.6*	89.0	17.9	37.0*	·	18.9
